The values below come from ChEMBL document CHEMBL4834416, “The Discovery of Novel ACA Derivatives as Specific TRPM2 Inhibitors that Reduce Ischemic Injury Both In Vitro and In Vivo” (J Med Chem, 2021).

Activity calls are given as the source filed them.

The nature of series [1]: AUC (0 to t) in C57BL/6 mouse plasma at 10 mg/kg, IG by LC-MS/MS analysis. The format is ADME, organism-based. Also on record: dose 10 mg/kg. The following applies: po.
Series [2] addresses Transient receptor potential cation channel subfamily M member 2 (Homo sapiens, UniProt O94759). The series is described as follows: Inhibition of human TRPM2 expressed in HEK293T cells assessed as suppression of H2O2-induced calcium flux at 1 uM measured after 30 mins by Fluo-3/AM assay. It counts as cell-based. For orientation: Calcium assays in cells follow changes in intracellular calcium, usually with a dye or a luminescent sensor.

Series [3] can be described thus: Half life in C57BL/6 mouse plasma at 1 mg/kg, iv by LC-MS/MS analysis. The format is ADME, organism-based.
Series [4] deals with Mus musculus. The series is described as follows: Neuroprotective activity in mouse model of transient middle cerebral artery occlusion-induced cerebral ischemia-reperfusion injury assessed as reduction in infarct volume at 1 mg/kg, iv treated for 3 hrs after onset of reperfusion by TTC staining based assay (reference value: 52 +/- 1.7%). The format is functional. Also noted: scale not given: the % may be the effect or the level left.

Series [5] is described as follows: Cmax in C57BL/6 mouse plasma at 3 mg/kg, iv by LC-MS/MS analysis. The format is ADME, organism-based. Also noted: route intravenous, dose 3 mg/kg.
Series [6] is described as follows: AUC (0 to infinitive) in C57BL/6 mouse plasma at 3 mg/kg, iv by LC-MS/MS analysis. Also on record: time infinity, route intravenous, dose 3 mg/kg. It counts as ADME, organism-based.
Series [7] is described as follows: Tmax in C57BL/6 mouse plasma at 1 mg/kg, iv by LC-MS/MS analysis. The format is ADME, organism-based.
The test system of series [8] is SH-SY5Y. In words: Neuroprotective activity against oxygen glucose deprivation/reperfusion-induced cell death in human SH-SY5Y cells assessed as cell viability at 3 uM […] by CCK8 assay relative to control. It counts as functional. In general terms: Formazan colour is commonly taken as a measure of viable cells.
A short description of series [9]: Clearance in C57BL/6 mouse plasma at 1 mg/kg, iv by LC-MS/MS analysis. The format is ADME, organism-based.
The nature of series [10]: MRT in C57BL/6 mouse plasma at 10 mg/kg, IG by LC-MS/MS analysis. It counts as ADME, organism-based. Conditions: po.
The target in series [11] is Phospholipase A2 (Homo sapiens, UniProt P04054). The series is described as follows: Inhibition of PLA2 (unknown origin) using soybean phosphatidylcholine as substrate at 10 uM preincubated for 30 mins followed incubated for 60 mins after substrate addition by microplate reader relative to control. An outline of the steps: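 PLA2 (4 μg/L in PBS) was preincubated 30 min at 37 °C with inhibitor in 125 mM Tris. Substrate was then added for 60 min: soybean phosphatidylcholine with Tris, CaCl₂, sodium deoxycholate and 0.5% Triton X-100. Liberated free fatty acids were quantified colorimetrically at OD550. Results are % inhibition versus enzyme without inhibitor, n = 3.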
Phospholipase A2, sequence (P04054 23-148 limits assumed): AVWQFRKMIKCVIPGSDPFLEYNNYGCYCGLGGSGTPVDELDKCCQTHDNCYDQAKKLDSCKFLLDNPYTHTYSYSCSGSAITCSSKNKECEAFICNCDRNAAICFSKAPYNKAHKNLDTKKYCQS

Transient receptor potential cation channel subfamily M member 2, sequence (O94759 whole entry): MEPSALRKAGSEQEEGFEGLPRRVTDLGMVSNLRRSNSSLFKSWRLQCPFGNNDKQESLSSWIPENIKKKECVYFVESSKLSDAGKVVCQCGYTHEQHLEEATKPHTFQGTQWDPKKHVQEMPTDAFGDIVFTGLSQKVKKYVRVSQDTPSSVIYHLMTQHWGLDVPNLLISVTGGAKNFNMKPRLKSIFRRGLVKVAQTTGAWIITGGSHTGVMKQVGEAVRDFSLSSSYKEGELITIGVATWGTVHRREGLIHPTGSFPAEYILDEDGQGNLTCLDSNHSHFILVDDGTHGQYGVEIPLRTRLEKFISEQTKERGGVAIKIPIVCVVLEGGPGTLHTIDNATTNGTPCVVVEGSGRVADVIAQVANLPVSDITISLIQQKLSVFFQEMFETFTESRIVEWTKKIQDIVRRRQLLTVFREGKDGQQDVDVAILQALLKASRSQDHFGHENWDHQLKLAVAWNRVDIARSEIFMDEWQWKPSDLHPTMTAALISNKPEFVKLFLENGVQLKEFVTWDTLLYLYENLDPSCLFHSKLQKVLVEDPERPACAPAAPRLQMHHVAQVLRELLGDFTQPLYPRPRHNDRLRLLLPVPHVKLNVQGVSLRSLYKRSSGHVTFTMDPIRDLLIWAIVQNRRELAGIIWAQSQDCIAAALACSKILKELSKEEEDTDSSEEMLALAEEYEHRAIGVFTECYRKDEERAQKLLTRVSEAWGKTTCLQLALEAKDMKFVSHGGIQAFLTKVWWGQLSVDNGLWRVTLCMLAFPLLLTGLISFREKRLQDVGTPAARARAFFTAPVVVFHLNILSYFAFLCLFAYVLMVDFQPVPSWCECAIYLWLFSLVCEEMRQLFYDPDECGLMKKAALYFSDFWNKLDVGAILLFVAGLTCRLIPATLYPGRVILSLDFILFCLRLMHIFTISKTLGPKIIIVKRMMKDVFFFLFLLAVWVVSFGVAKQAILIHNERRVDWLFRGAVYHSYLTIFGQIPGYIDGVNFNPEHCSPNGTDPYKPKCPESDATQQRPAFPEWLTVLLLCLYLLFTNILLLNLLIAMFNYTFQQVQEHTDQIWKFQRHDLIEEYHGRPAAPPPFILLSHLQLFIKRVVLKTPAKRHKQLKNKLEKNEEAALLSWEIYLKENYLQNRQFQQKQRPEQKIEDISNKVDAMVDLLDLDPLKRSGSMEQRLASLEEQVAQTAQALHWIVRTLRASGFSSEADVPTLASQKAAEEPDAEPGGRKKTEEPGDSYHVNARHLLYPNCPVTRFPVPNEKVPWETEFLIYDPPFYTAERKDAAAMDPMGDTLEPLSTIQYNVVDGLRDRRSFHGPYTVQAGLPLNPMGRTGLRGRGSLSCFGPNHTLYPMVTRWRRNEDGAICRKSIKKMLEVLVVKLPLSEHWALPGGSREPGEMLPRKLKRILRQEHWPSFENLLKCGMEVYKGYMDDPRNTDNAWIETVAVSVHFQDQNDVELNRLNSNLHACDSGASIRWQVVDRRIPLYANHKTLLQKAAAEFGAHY

One may read the AUC(0-t) as the area under the concentration-time curve up to a stated or last time point. The inhibition is the change of the read-out against control, counted positive when it falls. As usually defined, the half-life is the time needed for the level to fall by half in the phase considered. Broadly, the Cmax is the peak of the concentration-time curve. The AUC(0-inf) is the area under the concentration-time curve extrapolated to infinity. A word on the Tmax: it is the time from dosing to the highest level. The term clearance denotes the volume of plasma or blood freed of the substance per unit of time. As usually defined, the MRT is a mean duration of stay, worked out from the concentration-time curve. For `O=C(/C=C/c1ccc(-c2cccc(C(F)(F)F)c2)cc1)Nc1ccccc1C(=O)O`, the AUC(0-t) in series [1] was 157 µg·h/mL. Besides, the values for the inhibition in [2] and in series [11] were greater than 45% and 14.8%, respectively. The compound further had a half-life in [3] of 1.7 h. Moreover, the Activity in series [4] was 38.5%. The compound also registered a Cmax in series [5] of 24.3 µg/mL. Further, the AUC(0-inf) in [6] stood at 40.9 µg·h/mL. Moreover, in series [7], the time to peak (Tmax) came out at 4.8 min. In addition, the result in series [8] was Active. The compound further had a clearance in series [9] of 0.0529 L/h/kg. In [10], the MRT amounted to 2.25 h.
